Drawing on ChEMBL document CHEMBL3352732, “Nannozinones and sorazinones, unprecedented pyrazinones from myxobacteria” (J Nat Prod, 2014), this text covers IC50 and MIC for 10 compounds.

The nature of experiment [1]: Cytotoxicity against human KB3-1 cells by MTT assay. The following applies: KB 3-1. It counts as functional, cell-based. A digest of the protocol:
(§1)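 MTT assay in 96-well plates, giving IC50. Media: DMEM for KB-3-1, A431, A549 and L929; F12K for PC-3; RPMI for MCF-7; EBM-2 for HUVEC; McCoy's for SKOV-3. All media had 10% FBS, and cells were kept at 37 °C under 10% CO2. Methanol served as negative control and epothilone A as positive control.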
A general note: Tetrazolium dyes change colour on reduction, which living cells bring about.

Experiment [2] deals with MCF7. Put plainly: Cytotoxicity against human MCF7 cells by MTT assay. It is filed as functional, cell-based. The method in brief:
as §1

A short description of experiment [3]: Cytotoxicity against human PC3 cells by MTT assay. It counts as functional, cell-based. The following applies: PC-3. A digest of the protocol:
as §1

For experiment [4], the system named is L929. Put plainly: Cytotoxicity against mouse L929 cells by MTT assay. It is filed as functional, cell-based. The method in brief: as §1
Experiment [5] can be described thus: Cytotoxicity against human SKOV3 cells by MTT assay. It counts as functional, cell-based. The conditions noted are these: SK-OV-3. The method in brief: as §1
In experiment [6] the test system is Pseudomonas aeruginosa. Put plainly: Antimicrobial activity against Pseudomonas aeruginosa 50071 after 24 to 48 hrs by serial dilution method. It is filed as functional. The method in brief: (§2)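 Compounds from 1 mg/mL stock, 2 and 20 μL aliquots, serially diluted 1:1 in 0.15 mL medium in microtiter plates. Shaken at 160 rpm, 30 °C, 24−48 h. MIC is the lowest concentration preventing visible growth.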

For experiment [7], the system named is Staphylococcus aureus. Briefly: Antimicrobial activity against Staphylococcus aureus 346 after 24 to 48 hrs by serial dilution method. It counts as functional. The method in brief:
as §2

The test system of experiment [8] is Candida albicans. Put plainly: Antimicrobial activity against Candida albicans 1665 after 24 to 48 hrs by serial dilution method. It is filed as functional. A digest of the protocol:
(§3)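 Yeasts and filamentous fungi tested in MYC medium (1.0% glucose, 1.0% phytone peptone, 50 mM HEPES, pH 7.0). Aliquots of 2 and 20 μL from 1 mg/mL stock, 1:1 serial dilution in 0.15 mL medium in microtiter plates. Incubated at 30 °C with shaking at 160 rpm for 24−48 h. MIC read as the lowest concentration with no visible growth.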

In experiment [9] the test system is A549. Briefly: Cytotoxicity against human A549 cells by MTT assay. It is filed as functional, cell-based. The method in brief:
as §1

For experiment [10], the system named is Chromobacterium violaceum. Put plainly: Antimicrobial activity against Chromobacterium violaceum 30191 after 24 to 48 hrs by serial dilution method. It is filed as functional. The method in brief:
as §2

In experiment [11] the test system is Mycolicibacterium diernhoferi. Put plainly: Antimicrobial activity against Mycobacterium diernhoferi 43542 after 24 to 48 hrs by serial dilution method. It is filed as functional. The method in brief:
as §2

The test system of experiment [12] is Wickerhamomyces anomalus. Put plainly: Antimicrobial activity against Wickerhamomyces anomalus 6766 after 24 to 48 hrs by serial dilution method. It is filed as functional. A digest of the protocol: as §3
Experiment [13] concerns HUVEC. Put plainly: Cytotoxicity against HUVEC cells by MTT assay. It is filed as functional, cell-based. The following applies: Homo sapiens. The method in brief:
as §1

The test system of experiment [14] is Trichosporon oleaginosus. Put plainly: Antimicrobial activity against Trichosporon oleaginosus 11815 after 24 to 48 hrs by serial dilution method. It counts as functional. The conditions noted are these: Cutaneotrichosporon oleaginosum. A digest of the protocol:
as §3

For experiment [15], the system named is Paenibacillus polymyxa. Briefly: Antimicrobial activity against Paenibacillus polymyxa 36 after 24 to 48 hrs by serial dilution method. It is filed as functional. The method in brief: as §2
Experiment [16] concerns Escherichia coli. Briefly: Antimicrobial activity against Escherichia coli 1116 after 24 to 48 hrs by serial dilution method. It counts as functional. The method in brief: as §2
Experiment [17] deals with Nocardia sp. Put plainly: Antimicrobial activity against Nocardia sp. 43069 after 24 to 48 hrs by serial dilution method. It counts as functional. The method in brief:
as §2

The test system of experiment [18] is A-431. Briefly: Cytotoxicity against human A431 cells by MTT assay. It counts as functional, cell-based. The method in brief: as §1
The subject of experiment [19] is Saccharomyces cerevisiae. Briefly: Antimicrobial activity against Saccharomyces cerevisiae 70449 after 24 to 48 hrs by serial dilution method. It is filed as functional. A digest of the protocol:
as §3

Experiment [20] has as its system Mucor hiemalis. Put plainly: Antimicrobial activity against Mucor hiemalis 2656 after 24 to 48 hrs by serial dilution method. It counts as functional. The method in brief: as §3

Usually IC50 stands for the midpoint of a concentration-inhibition curve. Read a high IC50 as weaker potency. By MIC is commonly meant the lowest concentration that inhibits growth of the organism. A higher MIC goes with a less susceptible organism.

Values after ≈ are worked out from the molar mass of the structure shown.

On to `C/C(=C\c1csc(C)n1)[C@@H]1C[C@@H]2O[C@@H]2CCC[C@H](C)[C@H](O)[C@@H](C)C(=O)C(C)(C)[C@@H](O)CC(=O)O1` [EPOTHILONE A], for which the IC50 came out at 0.0096 µM in [1]; 0.0022 µM in [2]; 0.0024 µM in [3]; 0.0077 µM in experiment [4]; 0.0013 µM in experiment [5].

As to `O=c1cnc(CCc2ccccc2)c2n1CCC2`, the IC50 in experiment [1], in experiment [9], in experiment [13], in experiment [18], in experiment [2] and in experiment [3] was greater than 41.5 µM each time. Also, the IC50 in experiment [4] and in [5] was greater than 41.5 µM each time. In addition, the MIC in experiment [6] was 66.6 µg/mL (≈ 277 µM); in experiment [7] it was 66.6 µg/mL (≈ 277 µM); in experiment [8], 33.3 µg/mL (≈ 139 µM); in experiment [10], 66.6 µg/mL (≈ 277 µM); in [11], 33.3 µg/mL (≈ 139 µM); in experiment [12] (Hansenula anomala) it was greater than 66.6 µg/mL. Further, the MIC in experiment [14] came to 66.6 µg/mL (≈ 277 µM); in experiment [15] it was 66.6 µg/mL (≈ 277 µM); in experiment [16], 66.6 µg/mL (≈ 277 µM); in experiment [17], 66.6 µg/mL (≈ 277 µM); in experiment [19] it was 66.6 µg/mL (≈ 277 µM); in [20], 33.3 µg/mL (≈ 139 µM).

As for `Cc1nc(Cc2ccccc2)c(O)nc1Cc1ccccc1`, the IC50 in [1], in experiment [9], in experiment [2], in experiment [3], in experiment [4] and in experiment [5] was greater than 34.5 µM each time. The MIC in experiment [6], in [7], in [8], in [10], in experiment [11] and in experiment [12] (Hansenula anomala) was greater than 66.6 µg/mL each time. The MIC in experiment [14] is greater than 66.6 µg/mL; in experiment [15] it was greater than 66.6 µg/mL; in experiment [16] it was greater than 66.6 µg/mL; in experiment [17], 67 µg/mL (≈ 231 µM); in [19], greater than 66.6 µg/mL; in [20], greater than 66.6 µg/mL.

For NYSTATIN, the MIC in experiment [8] amounted to 8.3 µg/mL; in experiment [12], 16.6 µg/mL; in [14] it was 4.2 µg/mL; in experiment [19], 16.6 µg/mL; in experiment [20] it was 2.1 µg/mL.

For `CC(=O)c1c(Cc2ccccc2)[nH]c(=O)c2cccn12`, the IC50 in experiment [1] stood at 5.3 µM; in experiment [9], 8.7 µM; in experiment [13], 15.5 µM; in experiment [18], 8.45 µM; in [2] it was 14.1 µM; in experiment [3], 16.9 µM. In addition, the IC50 was greater than 37.6 µM in experiment [4] and 2.4 µM in [5]. In addition, the MIC in [6], in [7], in experiment [8], in experiment [10], in experiment [11] and in [12] (Hansenula anomala) was greater than 66.6 µg/mL each time. The MIC in experiment [14] is greater than 66.6 µg/mL; in [15], greater than 66.6 µg/mL; in [16] it was greater than 66.6 µg/mL; in experiment [17], 66.6 µg/mL (≈ 250 µM); in experiment [19] it was greater than 66.6 µg/mL; in [20], greater than 66.6 µg/mL.

Consider `Cc1ccn2c(=O)c3cccn3c(=O)c12`, for which the IC50 in experiment [1], in experiment [9], in [2], in [3], in [4] and in experiment [5] was greater than 50 µM each time. Moreover, the MIC in [6] is greater than 66.6 µg/mL; in experiment [7] it was greater than 66.6 µg/mL; in experiment [8], greater than 66.6 µg/mL; in experiment [10], greater than 66.6 µg/mL; in experiment [11], greater than 66.6 µg/mL; in experiment [12] (Hansenula anomala), 66.6 µg/mL (≈ 333 µM). For the same compound, the MIC in experiment [14] is greater than 66.6 µg/mL; in experiment [15] it was greater than 66.6 µg/mL; in [16] it was greater than 66.6 µg/mL; in [17], 16.6 µg/mL (≈ 82.9 µM); in experiment [19], greater than 66.6 µg/mL; in experiment [20], greater than 66.6 µg/mL.

On to GENTAMICIN, for which, in [6], 42 µg/mL was the least that counted as inhibitory (MIC).

Take `COC(=O)[C@H](CCCCN(O)C(=O)/C=C/c1ccccc1)NC(=O)CC(O)(CC(=O)N[C@@H](CCCCN(O)C(=O)/C=C/c1ccccc1)C(=O)OC)C(=O)O`: the IC50 in [1] is 0.05 µM; in experiment [9], 0.12 µM; in experiment [13], 0.05 µM; in [18] it was 0.1 µM; in experiment [2], 0.22 µM; in experiment [3], 0.19 µM. The IC50 in experiment [4] was determined as 1.82 µM; in experiment [5], 1.95 µM. Also, the MIC in [6] was greater than 66.6 µg/mL; in [7], greater than 66.6 µg/mL; in experiment [8] it was 33.3 µg/mL (≈ 43.3 µM); in experiment [10], greater than 66.6 µg/mL; in experiment [11], greater than 66.6 µg/mL; in [12] (Hansenula anomala) it was greater than 66.6 µg/mL. In addition, the MIC in experiment [14] is 66.6 µg/mL (≈ 86.6 µM); in experiment [15] it was greater than 66.6 µg/mL; in experiment [16] it was greater than 66.6 µg/mL; in experiment [17], greater than 66.6 µg/mL; in experiment [19], greater than 66.6 µg/mL; in experiment [20], greater than 66.6 µg/mL.

`CN(C)[C@@H]1C(O)=C(C(N)=O)C(=O)[C@@]2(O)C(O)=C3C(=O)c4c(O)cccc4[C@@](C)(O)[C@H]3[C@H](O)[C@@H]12.Cl` [OXYTETRACYCLINE HYDROCHLORIDE]: the MIC in experiment [7] was 0.52 µg/mL; in [10], 1 µg/mL; in experiment [11] it was 0.52 µg/mL; in experiment [15] it was 6.7 µg/mL; in experiment [16], 0.42 µg/mL; in experiment [17], 0.52 µg/mL.

With `COC(=O)c1c[nH]c2ccccc12`, the IC50 in experiment [1], in [9], in [2], in experiment [3], in [4] and in experiment [5] was greater than 56.8 µM in each case. Further, the MIC in experiment [6], in experiment [7], in experiment [8], in experiment [10], in experiment [11] and in experiment [12] (Hansenula anomala) was greater than 66.6 µg/mL in each case. Besides, the MIC in experiment [14] was greater than 66.6 µg/mL; in [15], greater than 66.6 µg/mL; in experiment [16] it was greater than 66.6 µg/mL; in experiment [17] it was 33.3 µg/mL (≈ 190 µM); in experiment [19], greater than 66.6 µg/mL; in experiment [20], greater than 66.6 µg/mL.
